Consider 14 compounds from ChEMBL document CHEMBL4431342, “Coumarin derivatives as potential inhibitors of acetylcholinesterase: Synthesis, molecular docking and biological studies” (Bioorg Med Chem, 2016).

Each structure is given as a SMILES string. The source made the active and inactive calls. No cut-off for these calls is given here.

The test system of assay [1] is Mus musculus. The experiment in a line: Antiamnesic activity in Albino LACA mouse assessed as decrease in scopolamine-induced increase in escape latency time administered intraperitoneally 5 mins post scopolamine challenge for 35 mins by Morris water maze test. The class given is functional, organism-based. A digest of the protocol:
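Mice of either sex, 25-35 g, housed in groups of five. […] Water maze: water 30 cm deep at 28 ± 2 °C, 5 days, 90 s maximum per trial, then a 90 s probe trial. Read-out is escape latency; n = 5, mean ± SEM.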

Assay [2] concerns the target T1, Acetylcholinesterase (Mus musculus, UniProt P21836).
T1 sequence (P21836 whole entry): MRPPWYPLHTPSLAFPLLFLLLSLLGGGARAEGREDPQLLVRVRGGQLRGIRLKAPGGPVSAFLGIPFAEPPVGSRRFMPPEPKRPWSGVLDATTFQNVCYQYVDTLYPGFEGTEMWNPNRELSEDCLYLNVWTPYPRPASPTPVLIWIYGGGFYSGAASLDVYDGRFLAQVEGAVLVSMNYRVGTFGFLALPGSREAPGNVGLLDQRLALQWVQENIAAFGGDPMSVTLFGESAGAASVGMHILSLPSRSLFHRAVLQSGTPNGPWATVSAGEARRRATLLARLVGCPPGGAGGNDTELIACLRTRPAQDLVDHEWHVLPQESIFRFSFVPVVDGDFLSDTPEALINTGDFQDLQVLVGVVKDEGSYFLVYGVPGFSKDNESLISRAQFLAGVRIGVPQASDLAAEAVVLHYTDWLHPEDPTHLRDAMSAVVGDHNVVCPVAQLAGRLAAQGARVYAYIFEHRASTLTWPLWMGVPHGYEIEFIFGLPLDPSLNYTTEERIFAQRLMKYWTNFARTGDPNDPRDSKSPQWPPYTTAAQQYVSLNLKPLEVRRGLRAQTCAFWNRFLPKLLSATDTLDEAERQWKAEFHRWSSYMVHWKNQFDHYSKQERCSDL
In words: biochemical. Format: tissue-based, LACA, Brain.

In assay [3] the test system is Mus musculus. In words: Antiamnesic activity in Albino LACA mouse assessed as scopolamine-induced increase in escape latency time administered intraperitoneally 5 mins post scopolamine challenge for 35 mins by Morris water maze test (reference value: 49.35 +/- 2.21 secs). Format: functional. A digest of the protocol:
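LACA albino mice, 25-35 g, either sex, housed five per group. Scopolamine 0.5 mg/kg i.p. or saline given 35 min before training, then vehicle (0.25% CMC suspension) or compound 1 mg/kg i.p. 5 min later. Water maze at 30 cm depth, 28 ± 2 °C, training over 5 days, 90 s maximum per trial, probe trial 90 s. Escape latency recorded, mean of 5 mice.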

Usually IC50 stands for the concentration that gives 50% inhibition. High values mean weaker potency in that assay, low ones greater potency in that assay. With `O=c1cc(OCCCN2CCN(c3ccccn3)CC2)c2ccccc2o1`, the result in assay [1] was Active. In assay [2], this compound had a half-inhibitory concentration (IC50) of 16.1 µM.

Take `O=C(NCCc1ccccc1)Oc1cc(=O)oc2ccccc12`: the result in assay [1] was Active. Further, in assay [2], half-maximal inhibition (IC50) was put at 83.4 µM.

Regarding `O=c1cc(OCCCN2CCC(Cc3ccccc3)CC2)c2ccccc2o1`, the result in assay [1] was Active. The compound further showed an IC50 in assay [2] of 11.4 µM.

Consider `O=c1cc(OCCCN2CCN(c3ncccn3)CC2)c2ccccc2o1`, for which the Time in assay [3] turned out to be 13.98 s. For the same compound, in assay [1], the result was Active. The same compound registered an IC50 in assay [2] of 21.6 µM.

As to `O=c1cc(OCCCN2CCN(c3ccccc3F)CC2)c2ccccc2o1`, in assay [3], the Time is 11.8 s. Further, the result in assay [1] was Active. In assay [2], this compound came in with a concentration for half-maximal inhibition (IC50) of 5.2 µM.

`O=c1cc(OCCCCN2CCN(c3ccccn3)CC2)c2ccccc2o1`: in assay [1], the outcome was Active. For the same compound, in assay [2], the midpoint of inhibition, the IC50, lay at 37.5 µM.

For `O=C(Oc1cc(=O)oc2ccccc12)N1CCN(c2ccccc2)CC1`, in assay [1], the outcome was Active. Moreover, the concentration for half-maximal inhibition (IC50) in assay [2] amounted to 74.8 µM.

`O=c1cc(OCCCN2CCN(c3ccccc3)CC2)c2ccccc2o1`: the Time in assay [3] was 8.05 s. The result in assay [1] was Active. In assay [2], the IC50 is 2.42 µM.

As for `O=c1cc(OCCCCN2CCN(c3ccccc3)CC2)c2ccccc2o1`, in assay [1], the outcome was Active. The compound also yielded a half-maximal inhibitory concentration (IC50) in assay [2] of 14.9 µM.

As to `COc1ccc(CCNCCCOc2cc(=O)oc3ccccc23)cc1OC`, the result in assay [1] was Active. The same compound displayed a half-inhibitory concentration (IC50) in assay [2] of 47.1 µM.

Consider `O=c1cc(OCCCNCCc2ccccc2)c2ccccc2o1`, for which, in assay [1], the result was Active. Further, the midpoint of inhibition in assay [2], the IC50, lay at 66.9 µM.

On to `O=c1cc(OCCCCN2CCN(c3ccccc3F)CC2)c2ccccc2o1`, for which the result in assay [1] was Active. Besides, the 50% inhibitory concentration (IC50) in assay [2] is 29.7 µM.

Turning to `O=c1cc(OCCCCN2CCN(c3ncccn3)CC2)c2ccccc2o1`, the outcome in assay [1] was Active. The compound further came in with an IC50 in assay [2] of 34.8 µM.

As to `O=c1cc(OCCCN2CCN(c3ccc(F)cc3)CC2)c2ccccc2o1`, the outcome in assay [1] was Active. Further, in assay [2], the IC50 is 9.5 µM.
